From ChEMBL document CHEMBL4118207, “Docking Screens for Dual Inhibitors of Disparate Drug Targets for Parkinson's Disease” (J Med Chem, 2018)
Activity calls are given as the source filed them. The calls are words filed in the database; no cut-off is given here.

Columns and labels:
[1] = biological target: T1, Adenosine receptor A2a (Homo sapiens, UniProt P29274); assay: Displacement of [3H]ZM241385 from A2A receptor in human HeLa cell membranes at 10 uM after 30 mins by beta-scintillation counting method
T1 sequence (P29274 whole entry): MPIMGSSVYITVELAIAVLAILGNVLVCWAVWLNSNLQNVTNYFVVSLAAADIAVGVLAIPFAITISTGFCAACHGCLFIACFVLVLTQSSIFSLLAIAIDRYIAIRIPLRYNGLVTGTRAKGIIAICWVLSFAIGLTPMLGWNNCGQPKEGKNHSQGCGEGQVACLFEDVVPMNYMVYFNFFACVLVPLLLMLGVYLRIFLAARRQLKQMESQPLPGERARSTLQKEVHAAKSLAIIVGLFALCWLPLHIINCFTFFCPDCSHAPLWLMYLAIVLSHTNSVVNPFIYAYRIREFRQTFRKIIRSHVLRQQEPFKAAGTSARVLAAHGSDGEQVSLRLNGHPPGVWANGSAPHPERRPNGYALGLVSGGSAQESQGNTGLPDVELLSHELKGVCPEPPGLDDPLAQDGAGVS

[2] = biological target: T1, Adenosine receptor A2a; assay: Displacement of [3H]ZM241385 from A2A receptor in human HeLa cell membranes after 30 mins by beta-scintillation counting method
[3] = test system: SH-SY5Y; assay: Cytoprotection against 6-OHDA-induced neurotoxicity in human SH-SY5Y cells assessed as reduction in 6-OHDA-induced cell viability decrease at 0.15 uM preincubated for 3 hrs followed by 6-OHDA addition measured after 24 hrs by resazurin dye based assay relative to control; assay type: functional
Outline: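 Human SH-SY5Y cells seeded 2.5 x 10^4/well in phenol-red-free DMEM with 1% FBS and 10 µM retinoic acid for 72 h to differentiate. Compound (0.1% v/v DMSO) pretreatment 3 h, then freshly prepared 20 µM 6-OHDA in saline/0.007% ascorbic acid for 24 h. Resazurin (0.02 mg/mL final) added for 2 h as the viability read-out.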

[4] = biological target: T2, Amine oxidase [flavin-containing] B (Homo sapiens, UniProt P27338); assay: Inhibition of recombinant human MAO-B expressed in baculovirus infected BTI insect cells at 10 uM using tyramine as substrate preincubated for 30 mins followed by substrate addition measured after 60 mins by amplex red reagent based fluorescence assay; conditions: 1 h
T2 sequence (P27338 whole entry): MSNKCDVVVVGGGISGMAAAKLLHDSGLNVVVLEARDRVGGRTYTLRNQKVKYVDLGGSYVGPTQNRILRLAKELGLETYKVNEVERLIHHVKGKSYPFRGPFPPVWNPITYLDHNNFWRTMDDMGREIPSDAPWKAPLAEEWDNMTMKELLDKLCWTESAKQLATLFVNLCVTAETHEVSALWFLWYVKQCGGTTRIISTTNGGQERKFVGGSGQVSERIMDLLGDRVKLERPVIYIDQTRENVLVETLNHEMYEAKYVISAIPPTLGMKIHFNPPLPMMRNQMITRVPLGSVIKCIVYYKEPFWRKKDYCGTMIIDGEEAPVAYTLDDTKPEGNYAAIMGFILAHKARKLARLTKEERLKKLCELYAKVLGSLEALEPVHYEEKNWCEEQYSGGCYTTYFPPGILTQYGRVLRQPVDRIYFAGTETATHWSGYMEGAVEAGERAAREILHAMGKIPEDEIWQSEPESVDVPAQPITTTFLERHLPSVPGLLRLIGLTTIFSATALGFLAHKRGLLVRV
Outline: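 Human recombinant MAO-B (final 1 U/mL) in 50 mM Tris-HCl pH 7.5, 0.05% CHAPS, 1% DMSO. Compound added from DMSO stock and pre-incubated 30 min at room temperature. Reaction started with tyramine (10 µM in 2-fold mix) and run 60 min at room temperature. HRP (final 0.1 U/mL) plus Amplex Red (final 10 µM) added; resorufin read at ex 535/em 590 nm over 30 min.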

[5] = biological target: T2, Amine oxidase [flavin-containing] B; assay: Inhibition of recombinant human MAO-B expressed in baculovirus infected BTI insect cells using tyramine as substrate preincubated for 30 mins followed by substrate addition measured after 60 mins by amplex red reagent based fluorescence assay
Outline: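 Recombinant human MAO-B, final 1 U/mL, in 50 mM Tris-HCl pH 7.5 with 0.05% CHAPS and 1% DMSO. Compounds dosed acoustically over 10^-9 to 10^-4 range, preincubated 30 min at room temperature. Interference controlled without enzyme, with added H2O2.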

[6] = biological target: T1, Adenosine receptor A2a; assay: Displacement of [3H]ZM241385 from A2A receptor in human HeLa cell membranes at 30 uM after 30 mins by beta-scintillation counting method relative to control
[7] = biological target: T2, Amine oxidase [flavin-containing] B; assay: Inhibition of recombinant human MAO-B expressed in baculovirus infected BTI insect cells at 30 uM using tyramine as substrate preincubated for 30 mins followed by substrate addition measured after 60 mins by amplex red reagent based fluorescence assay relative to control; conditions: 1 h
[8] = biological target: T2, Amine oxidase [flavin-containing] B; assay: Inhibition of recombinant human MAO-B expressed in baculovirus infected BTI insect cells using tyramine as substrate preincubated for 30 mins followed by substrate addition measured after 60 mins in presence of Triton X-100 by amplex red reagent based fluorescence assay; conditions: 1 h
[9] = biological target: T1, Adenosine receptor A2a; assay: Antagonist activity at human A2A receptor expressed in CHO cells assessed as inhibition of NECA-stimulated cAMP accumulation at 1 uM preincubated for 15 mins followed by NECA addition measured after 15 mins by enzyme immunoassay; assay type: functional, cell-based
Outline: (§1)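 CHO cells stably transfected with human A2A receptor, seeded 10^4 cells/well 24 h before assay. Washed in DMEM/F-12 with 25 mM Hepes pH 7.4, then switched to the same buffer plus 20 µM rolipram. Compound preincubated 15 min at 37 °C, NECA added at several concentrations for 15 min at 37 °C. cAMP measured by enzyme immunoassay.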

[10] = biological target: T1, Adenosine receptor A2a; assay: Antagonist activity at human A2A receptor expressed in CHO cells assessed as inhibition of NECA-stimulated cAMP accumulation at 100 nM preincubated for 15 mins followed by NECA addition measured after 15 mins by enzyme immunoassay; assay type: functional, cell-based; outline: as §1

In the case of `Cc1ccc(C(=O)Nc2nc3ccccc3[nH]2)cc1C`, the inhibition [1] is reported as “inactive”.
`Nc1nn(-c2ccccc2)nc1C(=O)CCc1ccccc1` was tested, and the Ki [2] was 2000 nM and the inhibition [1] was “inactive”.
`Cn1c(=O)c2c(nc(/C=C/c3cccc(Cl)c3)n2C)n(C)c1=O` showed an Activity [3] of 13%.
With `Cc1ccccc1C(=O)Nc1nc2ccccc2[nH]1` the inhibition [1] was “inactive”.
In the case of `COc1cccc(C(=O)Nc2nc3ccccc3[nH]2)c1`, the inhibition [1] is reported as “inactive”.
In the case of `O=C(Nc1nc2ccccc2[nH]1)c1ccccc1O`, the inhibition [1] is reported as “inactive”.
In the case of `Nc1nn(-c2ccccc2)nc1C(=O)O`, the inhibition [1] is reported as “inactive” and the “inhibition (INH)” value [4] is reported as “Not Active”.
In the case of `C[C@@H]1Oc2ccc(Nc3ncnc4c3oc3ccccc34)cc2NC1=O`, the Ki [2] is reported as 1200 nM, the IC50 [5] is reported as 1700 nM and the inhibition [6] is reported as over 60%. The inhibition at 30 µM [7] was over 70%.
`Cc1ccccc1-n1nc(N)c(C(=O)CCc2ccccc2)n1` was tested, and the inhibition [1] was “inactive”.
With `Cc1cccc(-n2nc(N)c(C(=O)CCc3ccccc3)n2)c1` the Ki [2] was 250 nM and the inhibition [1] was “inactive”.
For `Nc1nn(-c2ccccc2)nc1C(=O)NCc1ccccc1`, the Ki [2] was 23 nM and the inhibition [1] was “inactive”.
Molecule `Cc1ccccc1COC(=O)c1nn(-c2ccccc2)nc1N` has a Ki [2] of 49 nM and an IC50 [5] of 500 nM.
In the case of `Nc1nn(-c2ccccc2Cl)nc1C(=O)CCc1ccccc1`, the Ki [2] is reported as 630 nM and the inhibition [1] is reported as “inactive”.
In the case of `Cc1ccc2nc(NC(=O)c3ccccc3)[nH]c2c1`, the inhibition [1] is reported as “inactive”.
With `Cc1ccc(COC(=O)c2nn(-c3ccccc3)nc2N)cc1` the Ki [2] was 150 nM, the IC50 [5] was 3800 nM and the “inhibition (INH)” value [8] was “Active”.
With `COc1cccc2nc(NC(=O)c3ccccc3)[nH]c12` the Ki [2] was 530 nM and the inhibition [1] was “inactive”.
With `COc1cccc(CO)c1` the inhibition [1] was “inactive” and the “inhibition (INH)” value [4] was “Not Active”.
Work on `Nc1nn(-c2ccccc2)nc1C(=O)OCc1ccccc1` yielded a Ki [2] of 31 nM, an IC50 [5] of 380 nM and an inhibition [6] of over 60%. It also gave an inhibition at 30 µM [7] of over 70%.
`Nc1nn(-c2ccc(Cl)cc2)nc1C(=O)CCc1ccccc1` was tested, and the inhibition [1] was “inactive”.
With `Cc1ccc(C(=O)Nc2nc3ccccc3[nH]2)cc1` the inhibition [1] was “inactive”.
In the case of `O=C(Nc1nc2cccc(Cl)c2[nH]1)c1ccccc1`, the Ki [2] is reported as 99 nM, the inhibition [9] is reported as “Active” and the Activity [3] is reported as 14%.
`COc1cccc(COC(=O)c2nn(-c3ccccc3)nc2N)c1` was tested, and the Ki [2] was 19 nM, the inhibition [6] was over 60% and the inhibition [10] was “Active”. It also gave an Activity [3] of 13%.
`O=C(Nc1nc2ccccc2[nH]1)c1ccccc1` gave a Ki [2] of 2700 nM, an IC50 [5] of 5000 nM and an inhibition [6] of over 60%. The inhibition at 30 µM [7] was over 70% and the “inhibition (INH)” value [8] was “Active”.
For `Cc1ccc(-n2nc(N)c(C(=O)CCc3ccccc3)n2)cc1`, the inhibition [1] was “inactive”.
With `Cc1cccc(C(=O)Nc2nc3ccccc3[nH]2)c1` the inhibition [1] was “inactive”.
